The target of assay [1] is T1, Estrogen receptor (Rattus norvegicus) (UniProt P06211).
T1 sequence (whole entry): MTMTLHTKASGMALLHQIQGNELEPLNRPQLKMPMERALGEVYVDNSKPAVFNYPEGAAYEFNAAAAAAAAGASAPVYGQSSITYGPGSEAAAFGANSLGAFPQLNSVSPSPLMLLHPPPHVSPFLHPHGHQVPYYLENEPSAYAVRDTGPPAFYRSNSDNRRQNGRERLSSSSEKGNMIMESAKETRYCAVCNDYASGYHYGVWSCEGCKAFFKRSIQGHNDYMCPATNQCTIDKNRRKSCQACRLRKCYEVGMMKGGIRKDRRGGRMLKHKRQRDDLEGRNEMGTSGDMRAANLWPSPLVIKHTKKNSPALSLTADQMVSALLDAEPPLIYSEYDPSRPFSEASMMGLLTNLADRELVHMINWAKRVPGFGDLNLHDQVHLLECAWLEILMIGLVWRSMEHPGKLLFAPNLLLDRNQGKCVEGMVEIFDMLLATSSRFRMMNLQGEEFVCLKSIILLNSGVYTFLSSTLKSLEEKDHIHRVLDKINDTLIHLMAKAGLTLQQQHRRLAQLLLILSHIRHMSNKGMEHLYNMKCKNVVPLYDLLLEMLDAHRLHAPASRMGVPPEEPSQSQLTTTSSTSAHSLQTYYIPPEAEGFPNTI
The assay can be described thus: Binding affinity to rat uterus estrogen receptor at 10 uM.

The target of assay [2] is T2, 17-beta-hydroxysteroid dehydrogenase type 2 (Homo sapiens) (UniProt P37059).
T2 sequence (whole entry): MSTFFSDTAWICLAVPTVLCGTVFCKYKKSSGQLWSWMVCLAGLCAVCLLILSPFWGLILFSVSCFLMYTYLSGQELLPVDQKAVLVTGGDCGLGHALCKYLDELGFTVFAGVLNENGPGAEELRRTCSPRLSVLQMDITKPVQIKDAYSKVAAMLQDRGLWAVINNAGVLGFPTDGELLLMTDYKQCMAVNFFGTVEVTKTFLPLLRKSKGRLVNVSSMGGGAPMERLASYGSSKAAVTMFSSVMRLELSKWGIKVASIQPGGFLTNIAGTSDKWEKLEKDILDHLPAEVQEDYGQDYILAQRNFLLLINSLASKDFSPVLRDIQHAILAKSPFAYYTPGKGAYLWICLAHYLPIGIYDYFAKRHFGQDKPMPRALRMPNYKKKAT
The assay can be described thus: Inhibition of human 17beta-HSD2 expressed in HEK293 cells assessed as enzyme-mediated transformation of [14C]-testosterone in to [14C]-4-androstene-3,17-dione at 1 uM. Format: cell-based.

The target of assay [3] is T3, Glucocorticoid receptor (Rattus norvegicus) (UniProt P06536).
T3 sequence (whole entry): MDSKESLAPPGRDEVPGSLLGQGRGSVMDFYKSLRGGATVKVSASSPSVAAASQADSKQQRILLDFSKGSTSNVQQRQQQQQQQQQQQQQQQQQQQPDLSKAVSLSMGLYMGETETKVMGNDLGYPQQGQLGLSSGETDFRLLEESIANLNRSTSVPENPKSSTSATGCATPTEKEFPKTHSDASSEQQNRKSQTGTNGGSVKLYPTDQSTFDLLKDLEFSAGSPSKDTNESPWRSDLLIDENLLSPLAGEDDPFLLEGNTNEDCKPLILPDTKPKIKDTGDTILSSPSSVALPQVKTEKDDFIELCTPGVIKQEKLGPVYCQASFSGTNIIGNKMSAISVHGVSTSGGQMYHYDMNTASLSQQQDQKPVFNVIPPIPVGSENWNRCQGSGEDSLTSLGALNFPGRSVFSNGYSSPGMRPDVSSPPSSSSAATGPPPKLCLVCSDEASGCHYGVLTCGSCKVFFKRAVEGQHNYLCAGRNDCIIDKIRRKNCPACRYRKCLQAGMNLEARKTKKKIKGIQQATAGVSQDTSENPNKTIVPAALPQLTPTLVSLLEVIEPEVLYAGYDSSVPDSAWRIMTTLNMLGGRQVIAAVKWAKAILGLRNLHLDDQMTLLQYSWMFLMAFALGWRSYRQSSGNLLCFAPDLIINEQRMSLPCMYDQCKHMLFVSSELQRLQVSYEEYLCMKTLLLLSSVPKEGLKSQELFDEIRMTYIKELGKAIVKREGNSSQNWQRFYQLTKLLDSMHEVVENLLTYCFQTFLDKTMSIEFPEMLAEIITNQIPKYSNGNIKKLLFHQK
The assay can be described thus: Binding affinity to rat liver glucocorticoid receptor at 1 uM. In a few lines:
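Rat liver glucocorticoid receptor competitive binding, reported as % binding. Bound and free steroid are separated by dextran-coated charcoal adsorption instead of protamine sulfate precipitation.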

For assay [4], the target named is T4, Progesterone receptor (Rattus norvegicus) (UniProt Q63449).
T4 sequence (whole entry): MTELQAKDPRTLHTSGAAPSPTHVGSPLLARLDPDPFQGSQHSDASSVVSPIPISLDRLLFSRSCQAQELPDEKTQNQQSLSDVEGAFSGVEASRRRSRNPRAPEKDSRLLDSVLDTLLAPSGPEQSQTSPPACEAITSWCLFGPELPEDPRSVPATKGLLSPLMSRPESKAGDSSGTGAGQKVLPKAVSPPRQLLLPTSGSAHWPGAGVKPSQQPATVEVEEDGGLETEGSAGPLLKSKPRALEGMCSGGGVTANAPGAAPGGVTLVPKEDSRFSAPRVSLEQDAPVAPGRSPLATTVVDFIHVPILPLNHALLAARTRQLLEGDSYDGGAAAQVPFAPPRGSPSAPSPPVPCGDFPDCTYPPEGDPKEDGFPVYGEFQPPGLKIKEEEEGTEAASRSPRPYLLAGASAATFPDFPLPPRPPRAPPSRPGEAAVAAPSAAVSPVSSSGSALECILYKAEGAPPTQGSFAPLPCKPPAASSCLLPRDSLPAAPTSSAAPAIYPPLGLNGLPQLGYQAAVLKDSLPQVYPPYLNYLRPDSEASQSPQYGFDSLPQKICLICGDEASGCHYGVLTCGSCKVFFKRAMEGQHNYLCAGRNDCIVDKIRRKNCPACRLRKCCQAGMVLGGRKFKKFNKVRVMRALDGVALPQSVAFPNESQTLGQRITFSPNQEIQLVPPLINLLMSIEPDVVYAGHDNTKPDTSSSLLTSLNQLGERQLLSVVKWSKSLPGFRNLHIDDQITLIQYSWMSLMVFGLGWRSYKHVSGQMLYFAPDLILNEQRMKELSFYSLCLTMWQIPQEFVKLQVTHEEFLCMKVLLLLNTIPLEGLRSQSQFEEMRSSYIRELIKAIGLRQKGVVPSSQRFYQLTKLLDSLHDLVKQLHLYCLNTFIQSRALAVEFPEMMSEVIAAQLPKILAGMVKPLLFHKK
The assay can be described thus: Binding affinity to rat uterus progesterone receptor at 1 uM.

SMILES strings stand for the structures. Activity calls are given as the source filed them. The rule behind the calls is not given here.

`CC1(C)CC[C@@]2(CC[C@H]3[C@@H]4CCc5cc(O)ccc5[C@H]4CC[C@@]32C)OC1=O`: the Activity in assay [1] worked out at 80%. Besides, the result in assay [2] was inactive.
`CC1(C)CC[C@@]2(CC[C@H]3[C@@H]4CCc5ccccc5[C@H]4CC[C@@]32C)OC1=O`: the Activity in assay [3] was determined as 0%; in assay [4], 5%.

The record behind these values is ChEMBL document CHEMBL1153852, “Steroidal lactones as inhibitors of 17beta-hydroxysteroid dehydrogenase type 5: chemical synthesis, enzyme inhibitory activity, and assessment of estrogenic and androgenic activities” (Eur J Med Chem, 2009).
